Assay results: ChEMBL document CHEMBL1158335, “Synthesis and evaluation of some new benzimidazole derivatives as potential antimicrobial agents” (2009)
Converted amounts (≈) assume the structure as drawn. The source made the active and inactive calls. No cut-off for these calls is given here.

Legend:
[1] = system: Aspergillus flavus; experiment: Antifungal activity against Aspergillus flavus AIIMS isolate at 30 ug/ml by cup-plate agar diffusion method; assay type: functional; details: for zone of inhibition at 30 µg/mL: read-out: DIZ
Summary of the method: (§1)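 Cup-plate agar diffusion assay against the fungal strains, with amphotericin B as the reference standard.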

[2] = system: Escherichia coli; experiment: Antibacterial activity against Escherichia coli ATCC 25922 after 24 hrs; assay type: functional
[3] = system: Escherichia coli; experiment: Antibacterial activity against Escherichia coli ATCC 25922 at 200 ug/ml after 24 hrs; assay type: functional, organism-based
Summary of the method: (§2)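 Organisms grown overnight at 37 °C in buffered glucose broth. A loopful (5 mm diameter) was added to buffered glucose broth containing the test compound and incubated at 37 °C for 24 h. Growth was scored against the untreated control as total inhibition, poor, medium or confluent growth.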

[4] = system: Bacillus subtilis; experiment: Antibacterial activity against Bacillus subtilis MTCC 121 at 500 ug/ml after 24 hrs; assay type: functional, organism-based; summary of the method: as §2
[5] = system: Bacillus subtilis; experiment: Antibacterial activity against Bacillus subtilis MTCC 121 after 24 hrs; assay type: functional
[6] = system: Aspergillus niger; experiment: Antifungal activity against Aspergillus niger AIIMS isolate at 30 ug/ml by cup-plate agar diffusion method; assay type: functional; details: for zone of inhibition at 30 µg/mL: read-out: DIZ; summary of the method: as §1
[7] = system: Escherichia coli; experiment: Antibacterial activity against Escherichia coli ATCC 25922 at 1 ug/ml after 24 hrs; assay type: functional, organism-based; summary of the method: as §2
[8] = system: Bacillus subtilis; experiment: Antibacterial activity against Bacillus subtilis MTCC 121 at 200 ug/ml after 24 hrs; assay type: functional, organism-based; summary of the method: as §2
[9] = system: Bacillus subtilis; experiment: Antibacterial activity against Bacillus subtilis MTCC 121 at 100 ug/ml after 24 hrs; assay type: functional, organism-based; summary of the method: as §2
[10] = system: Candida albicans; experiment: Antifungal activity against Candida albicans MTCC 1637 at 30 ug/ml by cup-plate agar diffusion method; assay type: functional; details: for zone of inhibition at 30 µg/mL: read-out: DIZ; summary of the method: as §1
[11] = system: Escherichia coli; experiment: Antibacterial activity against Escherichia coli ATCC 25922 at 500 ug/ml after 24 hrs; assay type: functional, organism-based; summary of the method: as §2
[12] = system: Bacillus subtilis; experiment: Antibacterial activity against Bacillus subtilis MTCC 121 at 1 ug/ml after 24 hrs; assay type: functional, organism-based; summary of the method: as §2
[13] = system: Escherichia coli; experiment: Antibacterial activity against Escherichia coli ATCC 25922 at 100 ug/ml after 24 hrs; assay type: functional, organism-based; summary of the method: as §2
[14] = system: Bacillus subtilis; experiment: Antibacterial activity against Bacillus subtilis MTCC 121 at 10 ug/ml after 24 hrs; assay type: functional, organism-based; summary of the method: as §2
[15] = system: Escherichia coli; experiment: Antibacterial activity against Escherichia coli ATCC 25922 at 10 ug/ml after 24 hrs; assay type: functional, organism-based; summary of the method: as §2

SMILES | MIC ([2]; ATCC 25922, 24 h) [µg/mL] | MIC ([5]; MTCC 121, 24 h) [µg/mL] | zone of inhibition at 30 µg/mL [1] [mm] | inhibition [3] | inhibition [4] | zone of inhibition at 30 µg/mL [6] [mm] | inhibition [7] | inhibition [8] | inhibition [9] | zone of inhibition at 30 µg/mL [10] [mm] | inhibition [11] | inhibition [12] | inhibition [13] | inhibition [14] | inhibition [15] | other results
Cc1ccccc1/C=N/c1nnc(Cn2c(C)nc3ccccc32)s1 | 100 (≈ 288 µM) | 200 (≈ 576 µM) | < 10 | Active | Active | 10 | inactive | Active |  | 10 | Active | inactive | Active | inactive |  | 
Cc1nc2ccccc2n1Cc1nnc(/N=C/c2ccc(N)cc2)s1 | 200 (≈ 574 µM) | 100 (≈ 287 µM) | 10 | Active | Active | 22 | inactive | Active | Active | 16 | Active | inactive |  |  |  | 
Cc1nc2ccccc2n1Cc1nnc(/N=C/c2ccccc2)s1 | 200 (≈ 600 µM) | 100 (≈ 300 µM) | 22 | Active | Active | 22 | inactive | Active | Active | 16 | Active | inactive |  |  |  | 
Cc1nc2ccccc2n1Cc1nnc(N2C(=O)C(Cl)C2c2ccccc2)s1 (configuration not stated) | 500 (≈ 1220 µM) | 200 (≈ 488 µM) | 16 |  | Active | 10 | inactive | Active |  | 16 | Active | inactive |  | inactive | inactive | 
Cc1nc2ccccc2n1Cc1nnc(/N=C/c2ccc(Cl)cc2)s1 |  |  | < 10 | inactive |  | 10 | inactive | inactive | inactive | 10 | inactive | inactive | inactive | inactive | inactive | MIC [2]: inactive; Activity [4]: inactive; MIC [5]: inactive
Cc1nc2ccccc2n1Cc1nnc(/N=C/c2ccccc2Cl)s1 | 100 (≈ 272 µM) | 100 (≈ 272 µM) |  | Active | Active |  | inactive | Active | Active |  | Active | inactive | Active |  |  | diameter of the inhibition zone (DIZ) [1]: inactive; diameter of the inhibition zone (DIZ) [6]: inactive; diameter of the inhibition zone (DIZ) [10]: inactive
Cc1nc2ccccc2n1Cc1nnc(N2C(=O)C(Cl)C2c2ccccc2Cl)s1 (configuration not stated) | 100 (≈ 225 µM) | 200 (≈ 450 µM) |  | Active | Active |  | inactive | Active |  |  | Active | inactive | Active | inactive |  | diameter of the inhibition zone (DIZ) [1]: inactive; diameter of the inhibition zone (DIZ) [6]: inactive; diameter of the inhibition zone (DIZ) [10]: inactive
Cc1nc2ccccc2n1Cc1nnc(/N=C/c2ccc(O)cc2)s1 | 200 (≈ 572 µM) | 200 (≈ 572 µM) | 16 | Active | Active | 16 | inactive | Active |  | 16 | Active | inactive |  |  |  | 
Cc1ccccc1C1C(Cl)C(=O)N1c1nnc(Cn2c(C)nc3ccccc32)s1 (configuration not stated) | 100 (≈ 236 µM) | 100 (≈ 236 µM) | < 10 | Active | Active | 16 | inactive | Active | Active | 10 | Active | inactive | Active |  |  | 
C[C@@H]1[C@H](O)[C@@H](C)/C=C/C=C/C=C/C=C/C=C/C=C/C=C/[C@H](O[C@@H]2O[C@H](C)[C@@H](O)[C@H](N)[C@@H]2O)C[C@@H]2O[C@](O)(C[C@@H](O)C[C@@H](O)[C@H](O)CC[C@@H](O)C[C@@H](O)CC(=O)O[C@H]1C)C[C@H](O)[C@H]2C(=O)O [AMPHOTERICIN B] |  |  | 22 |  |  | 22 |  |  |  | 22 |  |  |  |  |  | 
Cc1nc2ccccc2n1Cc1nnc(N2C(=O)C(Cl)C2c2ccc(O)cc2)s1 (configuration not stated) | 500 (≈ 1170 µM) | 200 (≈ 470 µM) | 16 |  | Active | 16 | inactive | Active |  | 16 | Active |  |  |  | inactive | 

More lines, main results first:

MIC ([2]; ATCC 25922, 24 h) [µg/mL] | MIC ([5]; MTCC 121, 24 h) [µg/mL] | SMILES | zone of inhibition at 30 µg/mL [1] [mm] | inhibition [3] | inhibition [4] | zone of inhibition at 30 µg/mL [6] [mm] | inhibition [7] | inhibition [8] | inhibition [9] | zone of inhibition at 30 µg/mL [10] [mm] | inhibition [11] | inhibition [12] | inhibition [13] | inhibition [14] | inhibition [15] | other results
200 (≈ 471 µM) | 100 (≈ 235 µM) | Cc1nc2ccccc2n1Cc1nnc(N2C(=O)C(Cl)C2c2ccc(N)cc2)s1 (configuration not stated) | 10 | Active | Active | 10 | inactive | Active | Active | 16 | Active |  |  |  |  | 
200 (≈ 470 µM) | 100 (≈ 235 µM) | Cc1nc2ccccc2n1Cc1nnc(N2C(=O)C(Cl)C2c2ccccc2O)s1 (configuration not stated) | 10 | Active | Active | 16 | inactive | Active | Active | 10 | Active |  |  |  |  | 
10 (≈ 28.6 µM) | 10 (≈ 28.6 µM) | CC1(C)S[C@@H]2[C@H](NC(=O)[C@H](N)c3ccccc3)C(=O)N2[C@H]1C(=O)O [AMPICILLIN] |  | Active | Active |  |  | Active | Active |  | Active |  | Active | Active | Active | 
500 (≈ 1210 µM) | 500 (≈ 1210 µM) | Cc1nc2ccccc2n1Cc1nnc(/N=C/c2ccc(Br)cc2)s1 |  |  | Active |  | inactive |  |  |  | Active | inactive |  | inactive | inactive | diameter of the inhibition zone (DIZ) [1]: inactive; diameter of the inhibition zone (DIZ) [6]: inactive; diameter of the inhibition zone (DIZ) [10]: inactive
200 (≈ 550 µM) | 100 (≈ 275 µM) | COc1ccc(/C=N/c2nnc(Cn3c(C)nc4ccccc43)s2)cc1 | 16 | Active | Active | 16 | inactive | Active | Active | 10 | Active | inactive |  |  | inactive | 
200 (≈ 572 µM) | 100 (≈ 286 µM) | Cc1nc2ccccc2n1Cc1nnc(/N=C/c2ccccc2O)s1 |  | Active | Active |  | inactive | Active | Active |  | Active | inactive |  |  | inactive | diameter of the inhibition zone (DIZ) [1]: inactive; diameter of the inhibition zone (DIZ) [6]: inactive; diameter of the inhibition zone (DIZ) [10]: inactive
500 (≈ 1170 µM) | 200 (≈ 470 µM) | Cc1nc2ccccc2n1Cc1nnc(N2C(=O)C(Cl)C2c2cccc(O)c2)s1 (configuration not stated) |  |  | Active |  | inactive | Active |  |  | Active | inactive |  |  |  | diameter of the inhibition zone (DIZ) [1]: inactive; diameter of the inhibition zone (DIZ) [6]: inactive; diameter of the inhibition zone (DIZ) [10]: inactive
200 (≈ 455 µM) | 200 (≈ 455 µM) | COc1ccc(C2C(Cl)C(=O)N2c2nnc(Cn3c(C)nc4ccccc43)s2)cc1 (configuration not stated) | < 10 | Active | Active | < 10 | inactive | Active |  | 10 | Active | inactive |  |  |  | 
500 (≈ 1180 µM) | 500 (≈ 1180 µM) | Cc1ccc(C2C(Cl)C(=O)N2c2nnc(Cn3c(C)nc4ccccc43)s2)cc1 (configuration not stated) | 16 |  | Active | 10 | inactive |  |  | < 10 | Active | inactive |  | inactive |  | 
